pEC50: −log10 of the molar value. In brackets after ≈: the same amount, converted by molar mass.

Data set [1] can be described thus: Compound was tested for plasma concentration in CM-monkeys 7 hours after oral administration (50 mg/kg). The class given is ADME, organism-based, Macaca fascicularis. The note with it: cynomolgus monkey. The method in brief: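 Male CM-monkeys (BW ~3.9 kg, n = 3), single oral dose of 50 mg/kg in 80:20 propylene glycol:sterile water at 15.0 mg/mL. Blood sampled periodically up to 24 h post-dose. Plasma concentration at 7 h measured by LCMS. Parameters from noncompartmental analysis of individual concentration-time data.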

A short description of data set [2]: Compound was tested in vitro for loss of compound after 4 hours exposure to hepatocytes of human at 25 uM concentration. Type of data set: ADME, organism-based, Hepatocyte. The note with it: read-out: Metabolism.
Data set [3] in a line: Compound was tested for human plasma protein binding. Type of data set: ADME, cell-free. In short, it runs like this:
(§1)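 Ultrafiltration binding. Compound added from 1 mM and 0.1 mM stocks into heparinized dog or human plasma or pH 7.4 phosphate buffer, giving final 1 and 10 μM. Incubated 1 h at 37 °C, then centrifugal ultrafiltration. Filtrate and whole plasma quantified by LCMS with internal standard. % free = filtrate/whole plasma × 100. Three replicates per species per concentration.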

Data set [4] is described as follows: Compound was tested in vitro for loss of compound after 30 min exposure to liver microsomes of human at 25 uM concentration. The class given is ADME, organism-based. The note with it: read-out: Metabolism. The method in brief: (§2)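 Pooled liver microsomes (dog, monkey or human; 1 mg/mL, 6–8 livers) with 2 mM NADPH in 100 mM potassium phosphate, pH 7.4, preincubated 1 min at 37 °C. Started with 25 μM compound, run 30 min, quenched with acetonitrile. Time-zero controls quenched before compound addition. Remaining compound by reversed-phase HPLC at 215 nm. Reported as % metabolized.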

A short description of data set [5]: Compound was tested for plasma concentration in dogs 7 hours after oral administration (30 mg/kg) in experiment 2. Type of data set: ADME, organism-based, Canis lupus familiaris. The note with it: dog. The method in brief: (§3)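 Male beagle dogs (BW ~9.3 kg, n = 3), single oral dose of 30 mg/kg. Vehicle was 80:20 propylene glycol:sterile water (15.0 mg/mL) or, in some studies, a 0.5% carboxymethyl cellulose suspension. Blood sampled up to 24 h. Plasma level at 7 h determined by LCMS. Noncompartmental analysis of individual concentration-time profiles.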

The nature of data set [6]: Half-life upon exposure to human plasma. The class given is ADME, organism-based. In short, it runs like this:
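Pooled heparinized human plasma (10 donors) or 100 mM potassium phosphate pH 7.4 buffer (n = 3 each), spiked to final 25 μM compound from acetonitrile stock. Incubated at 37 °C for 1–3 h with regular sampling. Protein precipitated with acetonitrile, then LC quantification against a 0.05–40 μg/mL standard curve. Half-life by linear regression of mean concentration-time data.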

The next data set concerns Caco-2. The note with it: Homo sapiens.
Data set [7] can be described thus: Compound was tested for plasma concentration in dogs 7 hours after oral administration (30 mg/kg) in experiment 1. The class given is ADME, organism-based, Canis lupus familiaris. The note with it: dog. In short, it runs like this:
as §3

Data set [8] in a line: Compound was tested in vitro for loss of compound after 4 hours exposure to hepatocytes of monkey at 25 uM concentration. Type of data set: ADME, cell-based, Hepatocyte. The note with it: simiiformes, read-out: Metabolism.
Data set [9] concerns Enterovirus. Description: In vitro anti-rhinoviral activity against human rhinovirus serotypes 2,3,9,14,16,25 and 39. The class given is functional, organism-based.
A short description of data set [10]: Compound was tested in vitro for loss of compound after 30 min exposure to liver microsomes of dog at 25 uM concentration. Type of data set: ADME, organism-based, Canis lupus familiaris. The note with it: read-out: Metabolism. In short, it runs like this: as §2
For another data set, the species on record is Canis familiaris. Description: Compound was tested for plasma protein binding of dog. Type of data set: ADME, organism-based, Canis lupus familiaris. The method in brief:
as §1

Data set [11] can be described thus: Thermodynamic aqueous solubility was determined. The note with it: buffer. The class given is physicochemical. In short, it runs like this: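 1–2 mg compound stirred in 1 mL of pH 7.0, 50 mM phosphate buffer at room temperature for 4 h. Filtered through a 0.45 μm filter. Filtrate concentration determined by HPLC against a standard of known concentration.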

Data set [12] is described as follows: Compound was tested in vitro for loss of compound after 4 hours exposure to hepatocytes of dog at 25 uM concentration. The class given is ADME, organism-based, Canis lupus familiaris, Hepatocyte. The note with it: read-out: Metabolism.
The test system of data set [13] is Enterovirus. Description: In vitro antirhinoviral activity against human rhinovirus serotypes 2, 3, 9, 14, 16 and 39 (mean).
Data set [14] is described as follows: Compound was tested in vitro for loss of compound after 2 hours exposure to hepatocytes of dog at 25 uM concentration. The note with it: read-out: Metabolism. Type of data set: ADME, organism-based, Canis lupus familiaris, Hepatocyte.
Data set [15] can be described thus: Compound was tested in vitro for loss of compound after 2 hours exposure to hepatocytes of human at 25 uM concentration. The class given is ADME, organism-based, Hepatocyte. The note with it: read-out: Metabolism.
Data set [16] has as its target T1, Human rhinovirus A protease (Human rhinovirus sp.) (UniProt Q4U254).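 Further: inhibition of the human rhinovirus 3C protease enzyme.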
T1 sequence (whole entry): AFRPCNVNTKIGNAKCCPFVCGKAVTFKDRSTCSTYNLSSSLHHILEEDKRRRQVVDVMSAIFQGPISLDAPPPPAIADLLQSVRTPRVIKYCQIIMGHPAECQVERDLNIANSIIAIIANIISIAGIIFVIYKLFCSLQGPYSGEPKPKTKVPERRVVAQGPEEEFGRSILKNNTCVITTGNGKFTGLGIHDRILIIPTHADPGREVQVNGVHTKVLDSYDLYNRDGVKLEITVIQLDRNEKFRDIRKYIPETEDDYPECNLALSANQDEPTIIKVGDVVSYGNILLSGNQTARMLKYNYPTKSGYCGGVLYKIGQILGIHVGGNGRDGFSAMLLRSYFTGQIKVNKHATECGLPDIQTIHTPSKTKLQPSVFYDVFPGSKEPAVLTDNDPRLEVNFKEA

Data set [17] can be described thus: Compound was tested in vitro for loss of compound after 30 min exposure to liver microsomes of monkey at 25 uM concentration. Type of data set: ADME, Microsome. The note with it: simiiformes, read-out: Metabolism. In short, it runs like this: as §2
A short description of data set [18]: Compound was tested in vitro for loss of compound after 2 hours exposure to hepatocytes of monkey at 5 uM concentration. The class given is ADME, cell-based, Hepatocyte. The note with it: simiiformes, read-out: Metabolism.

Regarding `Cc1cc(C(=O)Nc2cccn([C@@H](Cc3ccc(F)c(F)c3)C(=O)N[C@H](/C=C/C(=O)OC(C)C)C[C@@H]3CCNC3=O)c2=O)no1`, the concentration at 7 h in data set [1] worked out at 12 nM; in data set [5], 959 nM; in data set [7], 815 nM. Besides, the figures for the metabolised at 4 h, 25 µM in data set [2], in data set [8] and in data set [12] were 87%, 92% and 16%, respectively. Further, the results for the Free (in data set [3]; in the data set listed under Canis familiaris) were 9% and 19%, respectively. Moreover, the metabolised at 0.5 h, 25 µM in [4] was found to be 56%; in data set [10], 57%. In addition, the half-life in data set [6] is 9.7 h. Further, the Papp in the data set with Caco-2 was 36 10e-6 cm s-1. Further, the pEC50 with Enterovirus [9] is 7.11. For the same compound, the solubility (thermodynamic) in data set [11] is 21 µg/mL (≈ 33.6 µM).
Take `CCOC(=O)c1ccc(OCCC2CCN(c3ccc(C)nn3)CC2)cc1` [PIRODAVIR]: in the data set with Enterovirus [13], the pEC50 is 7.51.
On to `CCOC(=O)/C=C/[C@H](C[C@@H]1CCNC1=O)NC(=O)[C@H](CC)n1cccc(NC(=O)c2cc(C)on2)c1=O`, for which the concentration at 7 h is 896 nM in data set [1], less than 10 nM in [5] and 682 nM in data set [7]. Also, the results for the metabolised at 2 h, 25 µM in data set [14] and in data set [15] were 14% and 82%, respectively. Further, the figures for the metabolised at 0.5 h, 25 µM in data set [4], in [10] and in data set [17] were 61%, 37% and 61%, respectively. The compound further showed a half-life in data set [6] of 5.6 h. Further, the Papp with Caco-2 is 5 10e-6 cm s-1. The pEC50 in the data set on Enterovirus [9] was 7.33. For the same compound, the K obs / 1 in data set [16] is 170000 M⁻¹ s⁻¹. Besides, the metabolised at 2 h, 5 µM in [18] stood at 76%. For the same compound, the thermodynamic solubility in [11] is 38 µg/mL (≈ 74 µM).

These data come from ChEMBL document CHEMBL1145131, “Structure-based design, synthesis, and biological evaluation of irreversible human rhinovirus 3C protease inhibitors. 8. Pharmacological optimization of orally bioavailable 2-pyridone-containing peptidomimetics” (J Med Chem, 2003).
